pIC50: −log10 of the molar value.
How the values were obtained:
Prostacyclin receptor = Prostacyclin receptor (Homo sapiens, UniProt P43119); experiment: IC50 value was evaluated by measuring the displacement of [3H]iloprost from Prostaglandin I2 receptor
Procedure, shortened: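 Platelet plasma membranes (200 μg) incubated with 5 nM [3H]iloprost in 10 mM MgCl2, 1 mM EGTA, 50 mM Tris/HCl pH 7.4 at 0-4 °C for 90-120 min; diluted with ice-cold Tris buffer, rapidly filtered on GF/C, washed four times, bound radioactivity counted by scintillation; IC50 for displacement.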

Homo sapiens = species: Homo sapiens; experiment: Inhibition of ADP-induced human platelet aggregation; format: functional, organism-based
Procedure, shortened: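 Human blood drawn into 1/10 volume 3.8% sodium citrate, spun 10 min at 140g for platelet-rich plasma; compound in DMSO added to PRP 3 min before ADP (5.86 μM); aggregation followed by Born aggregometry (Mustard modification) against vehicle controls; IC50 from dose-response curves.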

Sequence of Prostacyclin receptor (P43119 whole entry): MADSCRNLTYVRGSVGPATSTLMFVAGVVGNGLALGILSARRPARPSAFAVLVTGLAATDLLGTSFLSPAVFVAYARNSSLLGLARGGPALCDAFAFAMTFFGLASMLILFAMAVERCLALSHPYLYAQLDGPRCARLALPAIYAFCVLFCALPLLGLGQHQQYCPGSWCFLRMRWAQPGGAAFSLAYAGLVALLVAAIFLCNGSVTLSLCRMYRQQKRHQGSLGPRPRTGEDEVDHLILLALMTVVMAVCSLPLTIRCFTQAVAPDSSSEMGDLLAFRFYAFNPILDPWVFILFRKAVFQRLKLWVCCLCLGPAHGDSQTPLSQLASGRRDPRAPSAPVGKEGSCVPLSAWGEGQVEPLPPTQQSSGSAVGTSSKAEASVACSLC

| pIC50 (Prostacyclin receptor) | pIC50 (Homo sapiens) | Compound |
| --- | --- | --- |
| 6.46 | 5.35 | O=C(O)CCCCCCCCn1cc(-c2ccccc2)c(-c2ccccc2)n1 |
| 6.80 | 6.40 | O=C(O)CCCCCCCCn1nc(-c2ccccc2)c(-c2ccccc2)c1-c1ccccc1 |
|  | 4.48 | NC(=O)CCCCCCCCn1nc(-c2ccccc2)c(-c2ccccc2)c1-c1ccccc1 |
|  | 5.23 | CS(=O)(=O)NC(=O)CCCCCCCCn1nc(-c2ccccc2)c(-c2ccccc2)c1-c1ccccc1 |
|  | 5.98 | c1ccc(-c2nn(CCCCCCCCc3nnn[nH]3)c(-c3ccccc3)c2-c2ccccc2)cc1 |
|  | < 4.04 | O=C(O)CCCCCCn1ncc(-c2ccccc2)c1-c1ccccc1 |
| 6.15 | 5.24 | O=C(O)CCCCCCCCn1ncc(-c2ccccc2)c1-c1ccccc1 |
|  | 6.36 | O=C(O)COCCCCCCn1nc(-c2ccccc2)c(-c2ccccc2)c1-c1ccccc1 |
|  | < 4.21 | CC(C)(C)OC(=O)COCCCCCCn1nc(-c2ccccc2)c(-c2ccccc2)c1-c1ccccc1 |
|  | 4.66 | O=C(O)CS(=O)(=O)CCCCCCn1nc(-c2ccccc2)c(-c2ccccc2)c1-c1ccccc1 |
| < 5.00 | < 3.98 | O=C(O)CCCCCCCCn1cc(-c2ccccc2)cn1 |
|  | < 4.17 | CNC(=O)CCCCCCCCn1nc(-c2ccccc2)c(-c2ccccc2)c1-c1ccccc1 |
|  | 5.26 | O=C(O)CCCCCCCCCn1nc(-c2ccccc2)c(-c2ccccc2)c1-c1ccccc1 |
| < 5.00 | < 4.18 | O=C(O)CCCCCCCCn1nc(-c2ccccc2)cc1-c1ccccc1 |
|  | < 4.09 | O=C(O)CCCCCCCCCn1ncc(-c2ccccc2)c1-c1ccccc1 |
|  | 4.73 | O=C(O)CCCCCCCCCCn1nc(-c2ccccc2)c(-c2ccccc2)c1-c1ccccc1 |
|  | 5.47 | O=C(O)CCCCCCCn1nc(-c2ccccc2)c(-c2ccccc2)c1-c1ccccc1 |
|  | 6.06 | O=C(O)CSCCCCCCn1nc(-c2ccccc2)c(-c2ccccc2)c1-c1ccccc1 |
|  | < 4.09 | O=C(O)CCCCCCCCCn1cc(-c2ccccc2)c(-c2ccccc2)n1 |
|  | 5.19 | O=C(O)C[S+]([O-])CCCCCCn1nc(-c2ccccc2)c(-c2ccccc2)c1-c1ccccc1 (stereo not given) |
|  | < 4.10 | CCc1c(-c2ccccc2)nn(CCCCCCCCC(=O)O)c1-c1ccccc1 |
|  | < 4.04 | O=C(O)CCCCCCn1cc(-c2ccccc2)c(-c2ccccc2)n1 |
|  | 4.65 | O=C(O)CCCCCCn1nc(-c2ccccc2)c(-c2ccccc2)c1-c1ccccc1 |
|  | < 4.11 | O=C(O)CCCCCn1nc(-c2ccccc2)c(-c2ccccc2)c1-c1ccccc1 |
|  | < 4.17 | O=C(O)CCCCCCCCn1nc(-c2ccccc2)c(Cc2ccccc2)c1-c1ccccc1 |
|  | 5.37 | COC(=O)CCCCCCCCn1nc(-c2ccccc2)c(-c2ccccc2)c1-c1ccccc1 |
|  | < 4.07 | O=C(O)CCCCCCCn1cc(-c2ccccc2)c(-c2ccccc2)n1 |
| 6.80 | 5.82 | O=C(O)CCCCCCCn1ncc(-c2ccccc2)c1-c1ccccc1 |
|  | < 4.14 | N#CCCCCCCCCn1nc(-c2ccccc2)c(-c2ccccc2)c1-c1ccccc1 |

— ChEMBL document CHEMBL1125296, “Structure-activity relationships associated with 3,4,5-triphenyl-1H-pyrazole-1-nonanoic acid, a nonprostanoid prostacyclin mimetic” (J Med Chem, 1992)
